Assay outcomes from PubChem BioAssay.
An excerpt weighted towards active compounds, which were near 1.5% of everything screened.
bCat nuc transl: modulators of beta-catenin nuclear translocation. HeLa beta-catenin nuclear translocation, immunofluorescence imaging. nuclear translocation activity, % at 5 µM. 190,000 tested, 0.3% active;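 active = nuclear translocation activity above 50% at 5 µM, with a well cell count of 50 or more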;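 note: per-cell ratio of nuclear to cytoplasmic median beta-catenin stain intensity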
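Technique: fluorescence imaging of beta-catenin antibody stain plus DAPI / Material: human HeLa cell line / Incubation: compound treatment 24 h, 37°C, 5% CO2 / Read-out basis: % activation of per-cell nuclear versus cytoplasmic median beta-catenin signal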
Tb hexokinase: T. brucei hexokinase 1 inhibition; inhibition, % at 10 µM; 220,000 tested, 0.11% active; recombinant TbHK1, G6PDH-coupled NADH A340;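 active = inhibition of 50% or more in the single-dose primary screen; inactive = inhibition below 50%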
MT stabilize HCS: microtubule stabilizers in HeLa cells. HeLa tubulin immunostaining HCS, 24 h; share of cells brighter than vehicle mean+2SD. % tubulin-high responders, % at 10 µM. 200,000 tested, 0.83% active. AID 2205;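 active = plate Z-score above 3 for both tubulin-high and condensed-nucleus cell shares, with cell loss under 80%, at 10 µM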;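 note: anti alpha tubulin signal scored within the nucleus-defined area of each cell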
Dynein transport: dynein cargo transport inhibition. AID 1381. z-score, hits read low. 220,000 tested, 0.47% active. 3617.4 mouse cells, GR-EGFP nuclear translocation imaging; test concentration mostly 20 µM; stimulated with dexamethasone, 1 µM; active compounds read low;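 active = plate z-score of nuclear minus cytoplasmic receptor signal below a set negative limit, without overly bright fluorescence or cell loss, cut at about -3.5 in these data, passing the limit was not always enough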;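 note: z-score of nuclear minus cytoplasmic ring GR-EGFP intensity difference per well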
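Buffer or medium: tet-free, stripped-serum medium; reagent: dexamethasone at 1.0 µM final, 30 min; incubation: 48 h induction, 1 h compound, 30 min dex at 37 °C; measured by: formaldehyde fixation, Hoechst nuclear stain, 10x automated fluorescence imaging; read-out: nuclear-to-cytoplasmic GR-EGFP distribution per well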
Rad51 HR inh: blocks human Rad51 in homologous recombination; 200,000 tested, 0.085% active; hRad51 DNA strand exchange, fluorescence dequenching; Q06609; inhibition, % at 10 µM;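 active = inhibition above 40% at the single screening dose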
Target sequence (Q06609 whole entry, looked up): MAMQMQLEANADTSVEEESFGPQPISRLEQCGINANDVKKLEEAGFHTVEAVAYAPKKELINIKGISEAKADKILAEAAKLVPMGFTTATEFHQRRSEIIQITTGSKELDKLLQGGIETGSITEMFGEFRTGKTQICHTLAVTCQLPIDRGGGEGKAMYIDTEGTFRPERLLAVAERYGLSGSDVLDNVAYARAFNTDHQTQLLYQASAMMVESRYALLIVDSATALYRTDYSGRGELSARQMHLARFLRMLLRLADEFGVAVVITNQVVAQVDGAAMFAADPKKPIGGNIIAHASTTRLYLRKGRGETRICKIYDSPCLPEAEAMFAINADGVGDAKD
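System: human Rad51 nucleoprotein filaments preassembled on unlabelled ssDNA. Reagent: labelled 47-mer dsDNA for strand exchange. Schedule: 30-min compound preincubation and 15-min exchange, both room temperature. Measured by: FRET fluorescence dequenching, excitation 485 nm, emission 520 nm. Read-out: Fluorescence-based percent inhibition, control- and blank-normalised. Benchmarks: plate controls and plate blanks.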
Numbers stand for hits; n = inactive; x = not tested or not shown.

SMILES	bCat nuc transl	Tb hexokinase	MT stabilize HCS	Dynein transport	Rad51 HR inh
COc1ccc(-c2n[nH]c(C(F)(F)F)c2-c2cc3ccccc3o2)c(O)c1	93.7	n	30.2	n	n
COc1cc(/C=N/Nc2snc(SC)c2C#N)ccc1O	n	n	49	n	n
COCC(=O)N1CCN(c2cccc(C(F)(F)F)c2)CC1	n	n	n	n	n
Cc1csc(SC(C)c2nc3scc(-c4ccccc4)c3c(=O)[nH]2)n1 (stereo unspecified)	n	n	x	n	40
COc1cc(-c2onc3ccc(Br)cc23)cc(OC)c1OC	n	n	7.7	n	n
COc1cccc(OC)c1C(=O)NC(=O)Nc1c(F)c(F)c(F)c(F)c1F	n	n	x	n	n
COC(=O)c1cc(Cl)c(NC(=O)/C=C/c2ccc(OC)cc2)cc1OC	n	n	26	n	n
CCOc1ccc(C(=O)OCn2nnc3ccccc3c2=O)cc1OC	n	n	n	n	n
CC(C)(C)OC(=O)NCCc1nnc(SCc2ccccc2Cl)o1	n	n	n	n	n
Nn1c(SCC(=O)Nc2ccccc2F)nnc1-c1cccnc1	n	n	n	n	n
N#CC1=C(N)Oc2cc(N)ccc2C1c1ccc(F)cc1 (stereo unspecified)	n	n	n	n	n
COc1ccccc1NC(=O)CN1CCN(C(=O)c2ccco2)CC1	n	n	n	n	n
CCOC(=O)c1c(NC(=O)CN2C(=O)NC(C)(c3ccccc3)C2=O)sc(C)c1C (stereo unspecified)	62	n	13	n	n
Cc1ccc(-c2nnnn2-c2ccc(C)cc2)cc1	n	n	n	n	n
Cc1onc(-c2c(Cl)cccc2Cl)c1C(=O)Nc1c(C)n(C)n(-c2ccccc2)c1=O	n	n	n	n	n
Cc1cc(NC(=O)CSc2nc(C(C)(C)C)nc3ccccc23)no1	n	n	14.2	n	n
CCN(c1ccccc1)S(=O)(=O)c1ccc(N)c(OC)c1	111.3	n	22.4	n	x
COC(=O)c1ccc(C)c(NS(=O)(=O)c2ccc(OC)cc2)c1	x	n	24	n	n
O=C(O)CC(NS(=O)(=O)c1ccc(Br)cc1)c1ccco1 (stereo unspecified)	n	n	n	n	n
COC(=O)c1ccccc1NC(=O)CSc1nnc(-c2cccnc2)n1N	n	n	n	n	44
COc1ccccc1-c1cc(C(F)(F)F)nc(S(=O)(=O)CCCC(=O)Nc2cccnc2Cl)n1	n	n	n	-4.4	n
O=C(NC1CCCc2ccccc21)c1ccc(Br)cc1 (stereo unspecified)	n	n	n	n	n
O=C(COc1cccc2ccccc12)N/N=C/c1ccccc1OCc1ccc(C(=O)O)cc1	n	n	n	n	n
CCCc1nc(SCC(=O)c2ccc(OC)cc2)c2c(=O)n(C)c(=O)n(C)c2n1	n	x	x	x	x
CCc1ccc(/C=N/NC(=O)c2cc(C3CC3)nc3ccccc23)s1	x	n	41	n	n
SMILES	bCat nuc transl	Tb hexokinase	MT stabilize HCS	Dynein transport	Rad51 HR inh
CCc1cc2c(NC(C(=O)O)C(C)C)ncnc2s1 (stereo unspecified)	n	n	n	n	n
CC1CCN(c2oc(Cc3cccc4ccccc34)nc2C#N)CC1	n	n	n	n	n
O=C1N/C(=N\N=C\c2cccs2)SC1Cc1cccc(Cl)c1 (stereo unspecified)	n	n	22	n	n
CC(=O)C1=C(C)OC(N)=C(C#N)C1c1cccnc1 (stereo unspecified)	n	n	n	n	n
Cc1cc(NC(=O)CSc2nc3ccccc3c(=O)n2C(C)c2ccccc2)no1 (stereo unspecified)	x	n	n	n	n
O=C(/C=C/c1ccco1)NC(=S)Nc1cccc(-c2nc3ccccc3s2)c1	x	n	39	n	n
Cc1ccc(NC(=O)CN2C(=O)/C(=C3\SC(=S)N(C4CCS(=O)(=O)C4)C3=O)c3ccccc32)cc1 (stereo unspecified)	n	n	n	n	n
CCOC(=O)COc1cccc2c(=O)n(CC(=O)NCc3ccc4c(c3)OCO4)ccc12	64	n	19	n	n
Cc1cccc(C(=O)N/N=C/c2cc(Br)c(Br)o2)c1	x	n	10.6	n	n
CC(C)(C)n1ncc2c(=O)n(CC(=O)NCc3ccc(F)cc3)cnc21	n	n	47	n	n
O=C(NC1CC1)C1CCCN1S(=O)(=O)c1ccc2ccccc2c1 (stereo unspecified)	n	n	24	n	n
COc1cccc2c1C(=O)c1c(O)c3c(c(O)c1C2=O)C[C@@](O)(C(=O)CO)C[C@@H]3O[C@H]1C[C@H](N)[C@@H](O)[C@H](C)O1	x	x	x	x	74
CCOC(=O)c1c(NC(=O)CN2C(=O)NC3(CCCCC3C)C2=O)sc(C)c1C (stereo unspecified)	n	n	n	n	n
